Calls of active or inactive are those of the source.
Assays:
Mus musculus [1] = organism: Mus musculus; assay: Ratio of acetylsalicylic acid ED50 to compound ED50 for analgesic activity in Albino-Swiss mouse assessed as protection against phenylbenzoquinone-induced writhing; format: functional
Method in brief: (§1)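 Mice (groups of 6–8) dosed i.p. at 3.125–50 mg/kg as 0.5% methylcellulose suspension; 30 min later 0.02% phenylbenzoquinone (ethanol–water 5:95) 0.25 ml i.p. Writhes counted for 10 min starting 5 min after irritant. % effect versus control writhing count; ED50 with confidence limits by Litchfield and Wilcoxon.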

[2] = Acute toxicity in ip dosed Albino-Swiss mouse; format: organism-based; conditions: in vivo
Method in brief: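 Mice (20–24 g) given compound i.p. as 0.5% methylcellulose suspension, 10 ml/kg, in rising doses up to 2000 mg/kg; six animals per dose. Deaths counted at 24 h, general behaviour watched for 6 h. LD50 by Litchfield and Wilcoxon.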

Mus musculus [3] = assay: Analgesic activity in Albino-Swiss mouse assessed as inhibition of heat-induced paw licking or jumping behavior administered as ip measured after 30 mins for 45 secs by Eddy and Leimbach's hot plate method; format: functional
Method in brief: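 Compound i.p. in 0.5% methylcellulose suspension (10 ml/kg), groups of 6–8 mice. Placed on plate at 54–56 °C; latency to forepaw licking or jumping timed by stop-watch before and 30 min after dosing, 45 s cut-off. Latency prolongation compared statistically. Morphine 1, 3, 6 mg/kg and acetylsalicylic acid 100–400 mg/kg i.p. as references.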

Mus musculus [4] = assay: Analgesic activity in Albino-Swiss mouse assessed as protection against phenylbenzoquinone-induced writhing administered as ip 30 mins before phenylbenzoquinone challenge measured after 5 mins; format: functional; method in brief: as §1
Mus musculus [5] = organism: Mus musculus; assay: Ratio of morphine ED50 to compound ED50 for analgesic activity in Albino-Swiss mouse by Eddy and Leimbach's hot plate method; format: functional
Mu-type opioid receptor = Mu-type opioid receptor (Rattus norvegicus, UniProt P33535); assay: Displacement of [3H]-dihydromorphine from mu opioid receptor in rat cerebral cortex by liquid scintillation counting; format: tissue-based
Chain of Mu-type opioid receptor (P33535 whole entry): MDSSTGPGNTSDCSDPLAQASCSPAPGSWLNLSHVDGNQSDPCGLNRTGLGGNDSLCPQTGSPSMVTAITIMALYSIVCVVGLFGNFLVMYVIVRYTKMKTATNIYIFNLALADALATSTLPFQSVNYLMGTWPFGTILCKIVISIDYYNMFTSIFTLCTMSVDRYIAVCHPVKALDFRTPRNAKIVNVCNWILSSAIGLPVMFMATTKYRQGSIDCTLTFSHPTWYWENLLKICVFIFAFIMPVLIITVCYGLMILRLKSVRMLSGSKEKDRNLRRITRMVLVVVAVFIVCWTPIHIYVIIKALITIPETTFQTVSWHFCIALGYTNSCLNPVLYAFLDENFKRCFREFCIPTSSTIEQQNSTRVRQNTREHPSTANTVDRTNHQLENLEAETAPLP
Method in brief: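 Rat cerebral cortex homogenised in 50 mM Tris-HCl pH 7.6, washed by centrifugation at 48,000 × g, preincubated 30 min at 37 °C to remove endogenous opioids. Membranes incubated with 0.2 nM [3H]dihydromorphine and 7–8 compound concentrations (10^-11–10^-4 M); nonspecific binding with levallorphan. Filtration on GF/C, two washes, scintillation counting, duplicates. Result given as Ki.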

Mus musculus [6] = assay: Toxicity in ip dosed Albino-Swiss mouse assessed as decrease in locomotor activity at hot plate test ED50 after 1 hr; format: organism-based; parameters: scale not given: the % may be the effect or the level left; conditions: in vivo
Method in brief: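 Mice (Albino-Swiss, 20–24 g) received compound i.p. as a 0.5% methylcellulose suspension (10 ml/kg). After 30 min, each mouse was put alone for a 30-min session in a circular photoresistor actometer (30 cm diameter, two photocells, impulse counter), which counted movements.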

Mus musculus [7] = assay: Analgesic activity in Albino-Swiss mouse assessed as inhibition of heat-induced paw licking or jumping behavior at 200 mg/kg, ip measured after 30 mins for 45 secs by Eddy and Leimbach's hot plate method; format: functional, organism-based; parameters: dose 200 mg/kg
Method in brief: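 Albino-Swiss mice (20–24 g), groups of 6–8, dosed i.p. as a suspension in 0.5% methylcellulose (10 ml/kg). Each mouse was placed on a metal plate at 54–56 °C, and time to forepaw licking or jumping was stopwatch-timed before and 30 min after dosing, with a 45 s cut-off. Latency prolongation was compared by Student's t-test.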

With `Cc1c2c(=O)[nH]n(CCN3CCN(c4ccccn4)CC3)c(=O)c2c(C)n1-c1ccccc1` the “Ratio ED50” value (Mus musculus [1]) was 100, the LD50 [2] was over 2000 mg/kg and the ED50 (Mus musculus [3]) was “inactive”. The ED50 (Mus musculus [4]) was 6.84 mg/kg.
With `Cc1c2c(=O)[nH]n(CCN3CCN(C/C=C/c4ccccc4)CC3)c(=O)c2c(C)n1-c1ccccc1` the “Ratio ED50” value (Mus musculus [1]) was 100, the LD50 [2] was over 2000 mg/kg and the ED50 (Mus musculus [3]) was “inactive”. For the same compound, the ED50 (Mus musculus [4]) was 1.25 mg/kg.
With `Cc1c2c(=O)[nH]n(CCN3CCN(c4ccccc4F)CC3)c(=O)c2c(C)n1-c1ccccc1` the “Ratio ED50” value (Mus musculus [1]) was 100, the “Ratio ED50” value (Mus musculus [5]) was 3 and the IC50 (Mu-type opioid receptor) was 24.2 µM. For the same compound, the Ki (Mu-type opioid receptor) was 11.1 µM, the Activity (Mus musculus [6]) was 20% and the LD50 [2] was over 2000 mg/kg. It also gave an ED50 (Mus musculus [3]; 0.5 h) of 15 mg/kg and an ED50 (Mus musculus [4]) of 0.31 mg/kg.
With `Cc1c2c(=O)[nH]n(CCN3CCC(Cc4ccccc4)CC3)c(=O)c2c(C)n1-c1ccccc1` the “Ratio ED50” value (Mus musculus [1]) was 100, the LD50 [2] was over 2000 mg/kg and the ED50 (Mus musculus [3]) was “inactive”. For the same compound, the ED50 (Mus musculus [4]) was 1.91 mg/kg.
With `Cc1c2c(=O)[nH]n(CCN3CCN(c4ccccc4Cl)CC3)c(=O)c2c(C)n1-c1ccccc1` the “Ratio ED50” value (Mus musculus [1]) was 100, the LD50 [2] was over 2000 mg/kg and the ED50 (Mus musculus [3]) was “inactive”. The ED50 (Mus musculus [4]) was 3.77 mg/kg.
With `COc1ccccc1N1CCN(CCn2[nH]c(=O)c3c(C)n(-c4ccccc4)c(C)c3c2=O)CC1` the “Ratio ED50” value (Mus musculus [1]) was 100, the LD50 [2] was over 2000 mg/kg and the ED50 (Mus musculus [3]) was “inactive”. The ED50 (Mus musculus [4]) was 8.02 mg/kg.
`COc1cccc(C2(O)CCCCC2CN(C)C)c1` (centres undefined) [TRAMADOL] gave a Ki (Mu-type opioid receptor) of 2.4 µM.
With `CC(=O)Oc1ccccc1C(=O)O` the inhibition (Mus musculus [7]) was “inactive”.
In the case of `Cc1c2c(=O)[nH]n(CCN3CCN(Cc4ccc5c(c4)OCO5)CC3)c(=O)c2c(C)n1-c1ccccc1`, the “Ratio ED50” value (Mus musculus [1]) is reported as 100, the LD50 [2] is reported as over 2000 mg/kg and the ED50 (Mus musculus [3]) is reported as “inactive”. For the same compound, the ED50 (Mus musculus [4]) was 1.92 mg/kg.
For `Cc1c2c(=O)[nH]n(CCN3CCN(c4ccccc4)CC3)c(=O)c2c(C)n1-c1ccccc1`, the “Ratio ED50” value (Mus musculus [1]) was 100, the LD50 [2] was over 2000 mg/kg and the ED50 (Mus musculus [3]) was “inactive”. The ED50 (Mus musculus [4]) was 1.48 mg/kg.
In the case of `COc1ccccc1N1CCN(CCCOc2nn(C)c(=O)c3c(C)n(-c4ccccc4)c(C)c23)CC1`, the LD50 [2] is reported as over 2000 mg/kg, the ED50 (Mus musculus [3]) is reported as “inactive” and the ED50 (Mus musculus [4]) is reported as 11.2 mg/kg.
With `C=CCN1CC[C@]23CCCC[C@H]2[C@H]1Cc1ccc(O)cc13` [LEVALLORPHAN] the IC50 (Mu-type opioid receptor) was 0.000634 µM.
In the case of `Cc1c2c(OCCCN3CCN(c4ccccc4)CC3)nn(C)c(=O)c2c(C)n1-c1ccccc1`, the LD50 [2] is reported as 1420 mg/kg, the ED50 (Mus musculus [3]) is reported as “inactive” and the ED50 (Mus musculus [4]) is reported as 7.9 mg/kg.
For `Cc1c2c(=O)[nH]n(CCN3CCN(Cc4ccccc4)CC3)c(=O)c2c(C)n1-c1ccccc1`, the “Ratio ED50” value (Mus musculus [1]) was 100, the LD50 [2] was over 2000 mg/kg and the ED50 (Mus musculus [3]) was “inactive”. For the same compound, the ED50 (Mus musculus [4]) was 0.04 mg/kg.
Work on `CN1CC[C@]23c4c5ccc(O)c4O[C@H]2[C@@H](O)C=C[C@H]3[C@H]1C5` [MORPHINE] yielded an ED50 (Mus musculus [3]; 0.5 h) of 3.5 mg/kg and an ED50 (Mus musculus [4]) of 2.44 mg/kg.
For `Cc1c2c(=O)[nH]n(CCN3CCN(C(c4ccccc4)c4ccccc4)CC3)c(=O)c2c(C)n1-c1ccccc1`, the “Ratio ED50” value (Mus musculus [1]) was 100, the LD50 [2] was over 2000 mg/kg and the ED50 (Mus musculus [3]) was “inactive”. The ED50 (Mus musculus [4]) was 1.83 mg/kg.
With `Cc1c2c(=O)[nH]n(CCN3CCN(c4cccc(C(F)(F)F)c4)CC3)c(=O)c2c(C)n1-c1ccccc1` the “Ratio ED50” value (Mus musculus [1]) was 100, the “Ratio ED50” value (Mus musculus [5]) was 3 and the Activity (Mus musculus [6]) was 20%. The LD50 [2] was over 2000 mg/kg, the ED50 (Mus musculus [3]; 0.5 h) was 15.9 mg/kg and the ED50 (Mus musculus [4]) was 1.23 mg/kg.
For `Cc1ccc(Cl)cc1N1CCN(CCn2[nH]c(=O)c3c(C)n(-c4ccccc4)c(C)c3c2=O)CC1`, the “Ratio ED50” value (Mus musculus [1]) was 100, the “Ratio ED50” value (Mus musculus [5]) was 3 and the IC50 (Mu-type opioid receptor) was 5.6 µM. It also gave a Ki (Mu-type opioid receptor) of 2.6 µM, an Activity (Mus musculus [6]) of 45% and an LD50 [2] of over 2000 mg/kg. The ED50 (Mus musculus [3]; 0.5 h) was 10.3 mg/kg and the ED50 (Mus musculus [4]) was 0.55 mg/kg.

From ChEMBL document CHEMBL1828600, “Derivatives of pyrrolo[3,4-d]pyridazinone, a new class of analgesic agents” (Eur J Med Chem, 2011)
